Reference: ChEMBL document CHEMBL4339192, “De Novo Designed Amphipathic α-Helical Antimicrobial Peptides Incorporating Dab and Dap Residues on the Polar Face To Treat the Gram-Negative Pathogen, Acinetobacter baumannii” (J Med Chem, 2019)
≈ marks a conversion by molar mass, not a printed value. Where a SMILES comes first, the peptide text is derived from it. [ ]: non-standard residue; d: D form. Dab = NCC[C@H](N)C(=O)O

Key:
[1] = Therapeutic index, ratio of HC50 for human RBC to MIC for polymyxin B/colistin-resistant Acinetobacter baumannii M89941; assay type: toxicity; details: human red blood cells, read-out: TI
Method in brief: (§1)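 T.I. = HC50/MIC. For HC50, peptide (quantified by amino acid analysis) was two-fold serially diluted over 12 concentrations up to 1000 μg/mL. It was incubated with 1% fresh human erythrocytes in PBS, pH 7.4, for 18 h at 37 °C. After 800g centrifugation, hemoglobin was read at 570 nm against water (100%) and no-peptide (0%) controls. HC50 came from a lysis-versus-concentration plot, average of 3 replicates.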

Acinetobacter baumannii [2] = experiment: Antibacterial activity against Acinetobacter baumannii isolate 964304 measured after 24 hrs by microtiter dilution method; assay type: functional; details: isolate 964304, 24 h
Method in brief: (§2)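 Broth microdilution in Mueller-Hinton (MH) medium. […] Plates were incubated 24 h at 37 °C. MIC was the lowest peptide concentration that inhibited growth, based on three sets of replicates.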

[3] = Therapeutic index, ratio of HC50 for human RBC to MIC for polymyxin B/colistin-resistant Acinetobacter baumannii M89951; assay type: toxicity; details: human red blood cells, read-out: TI; method in brief: as §1
Acinetobacter baumannii [4] = experiment: Antibacterial activity against Acinetobacter baumannii isolate 963618 measured after 24 hrs by microtiter dilution method; assay type: functional; details: isolate 963618, 24 h; method in brief: as §2
Acinetobacter baumannii [5] = experiment: Antibacterial activity against Acinetobacter baumannii isolate 1010245 measured after 24 hrs by microtiter dilution method; assay type: functional; details: isolate 1010245, 24 h; method in brief: as §2
Acinetobacter baumannii [6] = experiment: Antibacterial activity against Acinetobacter baumannii isolate 981650 measured after 24 hrs by microtiter dilution method; assay type: functional; details: isolate 981650, 24 h; method in brief: as §2
Acinetobacter baumannii [7] = experiment: Antibacterial activity against polymyxin B/colistin-resistant Acinetobacter baumannii M89963 measured after 24 hrs by microtiter dilution method; assay type: functional; details: M89963, 24 h; method in brief: as §2
Acinetobacter baumannii [8] = experiment: Antibacterial activity against Acinetobacter baumannii isolate 1002956 measured after 24 hrs by microtiter dilution method; assay type: functional; details: isolate 1002956, 24 h; method in brief: as §2
Acinetobacter baumannii [9] = experiment: Antibacterial activity against Acinetobacter baumannii isolate 1035794 measured after 24 hrs by microtiter dilution method; assay type: functional; details: isolate 1035794, 24 h; method in brief: as §2
Acinetobacter baumannii [10] = experiment: Antibacterial activity against Acinetobacter baumannii isolate 9383370 measured after 24 hrs by microtiter dilution method; assay type: functional; details: isolate 9383370, 24 h; method in brief: as §2
[11] = Therapeutic index, ratio of HC50 for human RBC to MIC for polymyxin B/colistin-resistant Acinetobacter baumannii M89952; assay type: toxicity; details: human red blood cells, read-out: TI; method in brief: as §1
[12] = Therapeutic index, ratio of HC50 for human RBC to MIC for polymyxin B/colistin-resistant Acinetobacter baumannii M89955; assay type: toxicity; details: human red blood cells, read-out: TI; method in brief: as §1
Acinetobacter baumannii [13] = experiment: Antibacterial activity against Acinetobacter baumannii isolate 1017395 measured after 24 hrs by microtiter dilution method; assay type: functional; details: isolate 1017395, 24 h; method in brief: as §2
Acinetobacter baumannii [14] = experiment: Antibacterial activity against Acinetobacter baumannii isolate 968886 measured after 24 hrs by microtiter dilution method; assay type: functional; details: isolate 968886, 24 h; method in brief: as §2
[15] = Therapeutic index, ratio of HC50 for human RBC to MIC for polymyxin B/colistin-resistant Acinetobacter baumannii M89953; assay type: toxicity; details: human red blood cells, read-out: TI; method in brief: as §1
[16] = Therapeutic index, ratio of HC50 for human RBC to MIC for polymyxin B/colistin-resistant Acinetobacter baumannii M89963; assay type: toxicity; details: human red blood cells, read-out: TI; method in brief: as §1
Acinetobacter baumannii [17] = experiment: Antibacterial activity against Acinetobacter baumannii 649 measured after 24 hrs by microtiter dilution method; assay type: functional; details: Acinetobacter baumannii, 649, 24 h; method in brief: as §2
Acinetobacter baumannii [18] = experiment: Antibacterial activity against Acinetobacter baumannii isolate 961997 measured after 24 hrs by microtiter dilution method; assay type: functional; details: isolate 961997, 24 h; method in brief: as §2
Acinetobacter baumannii [19] = experiment: Antibacterial activity against polymyxin B/colistin-resistant Acinetobacter baumannii M89952 measured after 24 hrs by microtiter dilution method; assay type: functional; details: M89952, 24 h; method in brief: as §2
Acinetobacter baumannii [20] = experiment: Antibacterial activity against polymyxin B/colistin-resistant Acinetobacter baumannii M89951 measured after 24 hrs by microtiter dilution method; assay type: functional; details: M89951, 24 h; method in brief: as §2
Acinetobacter baumannii [21] = experiment: Antibacterial activity against Acinetobacter baumannii 649 measured after 24 hrs in presence of 25% human serum by microtiter dilution method; assay type: functional; details: Acinetobacter baumannii, 649, 24 h
Method in brief: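 Blood strain 649 was tested by MH broth microdilution with and without 25% (v/v) human serum added to the medium. The test used a final inoculum of 5 × 10^5 cfu/mL and incubation at 37 °C. The ratio is the MIC in serum over the MIC in MH alone.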

[22] = Therapeutic index, ratio of HC50 for human RBC to MIC for polymyxin B/colistin-resistant Acinetobacter baumannii M89949; assay type: toxicity; details: human red blood cells, read-out: TI; method in brief: as §1
Acinetobacter baumannii [23] = experiment: Antibacterial activity against polymyxin B/colistin-resistant Acinetobacter baumannii M89949 measured after 24 hrs by microtiter dilution method; assay type: functional; details: M89949, 24 h; method in brief: as §2
Acinetobacter baumannii [24] = experiment: Antibacterial activity against Acinetobacter baumannii isolate 1010282 measured after 24 hrs by microtiter dilution method; assay type: functional; details: isolate 1010282, 24 h; method in brief: as §2
Acinetobacter baumannii [25] = experiment: Antibacterial activity against Acinetobacter baumannii isolate 1018887 measured after 24 hrs by microtiter dilution method; assay type: functional; details: isolate 1018887, 24 h; method in brief: as §2
Acinetobacter baumannii [26] = experiment: Antibacterial activity against Acinetobacter baumannii isolate 1035166 measured after 24 hrs by microtiter dilution method; assay type: functional; details: isolate 1035166, 24 h; method in brief: as §2
Acinetobacter baumannii [27] = experiment: Antibacterial activity against Acinetobacter baumannii isolate 1001611 measured after 24 hrs by microtiter dilution method; assay type: functional; details: isolate 1001611, 24 h; method in brief: as §2
Acinetobacter baumannii [28] = experiment: Antibacterial activity against Acinetobacter baumannii isolate 1007660 measured after 24 hrs by microtiter dilution method; assay type: functional; details: isolate 1007660, 24 h; method in brief: as §2
Acinetobacter baumannii [29] = experiment: Antibacterial activity against Acinetobacter baumannii isolate 1021371 measured after 24 hrs by microtiter dilution method; assay type: functional; details: isolate 1021371, 24 h; method in brief: as §2
Acinetobacter baumannii [30] = experiment: Antibacterial activity against Acinetobacter baumannii isolate 977751 measured after 24 hrs by microtiter dilution method; assay type: functional; details: isolate 977751, 24 h; method in brief: as §2
Acinetobacter baumannii [31] = experiment: Antibacterial activity against polymyxin B/colistin-resistant Acinetobacter baumannii M89941 measured after 24 hrs by microtiter dilution method; assay type: functional; details: M89941, 24 h; method in brief: as §2
Acinetobacter baumannii [32] = experiment: Antibacterial activity against polymyxin B/colistin-resistant Acinetobacter baumannii M89953 measured after 24 hrs by microtiter dilution method; assay type: functional; details: M89953, 24 h; method in brief: as §2
Acinetobacter baumannii [33] = experiment: Antibacterial activity against Acinetobacter baumannii isolate 965463 measured after 24 hrs by microtiter dilution method; assay type: functional; details: isolate 965463, 24 h; method in brief: as §2
Acinetobacter baumannii [34] = experiment: Antibacterial activity against Acinetobacter baumannii isolate 952654 measured after 24 hrs by microtiter dilution method; assay type: functional; details: isolate 952654, 24 h; method in brief: as §2
Acinetobacter baumannii [35] = experiment: Antibacterial activity against polymyxin B/colistin-resistant Acinetobacter baumannii M89955 measured after 24 hrs by microtiter dilution method; assay type: functional; details: M89955, 24 h; method in brief: as §2
[36] = Hemolytic activity against human RBC measured after 18 hrs by spectrophotometric method; assay type: ADME, cell-based, Erythrocyte; details: human red blood cells (erythrocytes)
Method in brief: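 Peptide (amount by amino acid analysis), two-fold serial dilutions at 12 concentrations up to 1000 μg/mL, with 1% human erythrocytes in PBS pH 7.4, 37 °C, 18 h. Unlysed cells removed by centrifugation (800g); hemoglobin read at 570 nm. Water-lysed cells = 100%, no-peptide cells = 0%. HC50 from plot of % lysis vs concentration (μM), average of 3 replicates.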

Acinetobacter baumannii [37] = experiment: Antibacterial activity against Acinetobacter baumannii isolate 963659 measured after 24 hrs by microtiter dilution method; assay type: functional; details: isolate 963659, 24 h; method in brief: as §2

For `CC(=O)N[C@H](CCCCN)C(=O)N[C@H](CC(C)C)C(=O)N[C@@H](CCN)C(=O)N[C@H](CO)C(=O)N[C@H](CC(C)C)C(=O)N[C@H](CC(C)C)C(=O)N[C@@H](CCN)C(=O)N[C@@H](C(=O)N[C@H](CC(C)C)C(=O)N[C@H](CO)C(=O)N[C@@H](CCN)C(=O)N[C@H](C)C(=O)N[C@H](CCCCN)C(=O)N[C@H](C)C(=O)N[C@H](C)C(=O)N[C@H](CCCCN)C(=O)N[C@H](CC(C)C)C(=O)N[C@@H](CCN)C(=O)N[C@@H](C(=O)N[C@H](CC(C)C)C(=O)N[C@H](CC(C)C)C(=O)N[C@@H](CCN)C(=O)N[C@H](C)C(=O)N[C@H](CC(C)C)C(=O)N[C@H](CO)C(=O)N[C@@H](CCN)C(N)=O)[C@H](C)O)[C@H](C)O` (Ac-[dK][dL][Dab][dS][dL][dL][Dab][dT][dL][dS][Dab][dA][dK][dA][dA][dK][dL][Dab][dT][dL][dL][Dab][dA][dL][dS][Dab]-NH2), the selectivity ratio [1] was greater than 742, the MIC (Acinetobacter baumannii [2]) was 1.5 µM (≈ 4.05 µg/mL) and the selectivity ratio [3] was greater than 742. The MIC (Acinetobacter baumannii [4]) was 0.7 µM (≈ 1.89 µg/mL), the MIC (Acinetobacter baumannii [5]) was 0.7 µM (≈ 1.89 µg/mL) and the MIC (Acinetobacter baumannii [6]) was 0.7 µM (≈ 1.89 µg/mL). For the same compound, the MIC (Acinetobacter baumannii [7]) was 1.4 µM (≈ 3.78 µg/mL), the MIC (Acinetobacter baumannii [8]) was 0.7 µM (≈ 1.89 µg/mL) and the MIC (Acinetobacter baumannii [9]) was 1.5 µM (≈ 4.05 µg/mL). The MIC (Acinetobacter baumannii [10]) was 0.7 µM (≈ 1.89 µg/mL), the selectivity ratio [11] was greater than 742 and the selectivity ratio [12] was greater than 742. The MIC (Acinetobacter baumannii [13]) was 3 µM (≈ 8.09 µg/mL), the MIC (Acinetobacter baumannii [14]) was 1.5 µM (≈ 4.05 µg/mL) and the selectivity ratio [15] was greater than 742. The selectivity ratio [16] was greater than 742, the MIC (Acinetobacter baumannii [17]) was 0.7 µM (≈ 1.89 µg/mL) and the MIC (Acinetobacter baumannii [18]) was 0.7 µM (≈ 1.89 µg/mL). For the same compound, the MIC (Acinetobacter baumannii [19]) was 0.7 µM (≈ 1.89 µg/mL), the MIC (Acinetobacter baumannii [20]) was 1.4 µM (≈ 3.78 µg/mL) and the MIC (Acinetobacter baumannii [21]) was 0.2 µM. For the same compound, the selectivity ratio [22] was greater than 742, the MIC (Acinetobacter baumannii [23]) was 0.7 µM (≈ 1.89 µg/mL) and the MIC (Acinetobacter baumannii [24]) was 0.7 µM (≈ 1.89 µg/mL). It also gave an MIC (Acinetobacter baumannii [25]) of 0.7 µM (≈ 1.89 µg/mL), an MIC (Acinetobacter baumannii [26]) of 0.7 µM (≈ 1.89 µg/mL) and an MIC (Acinetobacter baumannii [27]) of 0.7 µM (≈ 1.89 µg/mL). It also gave an MIC (Acinetobacter baumannii [28]) of 0.7 µM (≈ 1.89 µg/mL), an MIC (Acinetobacter baumannii [29]) of 1.5 µM (≈ 4.05 µg/mL) and an MIC (Acinetobacter baumannii [30]) of 0.7 µM (≈ 1.89 µg/mL). It also gave an MIC (Acinetobacter baumannii [31]) of 0.7 µM (≈ 1.89 µg/mL), an MIC (Acinetobacter baumannii [32]) of 1.4 µM (≈ 3.78 µg/mL) and an MIC (Acinetobacter baumannii [33]) of 3 µM (≈ 8.09 µg/mL). The MIC (Acinetobacter baumannii [34]) was 1.5 µM (≈ 4.05 µg/mL), the MIC (Acinetobacter baumannii [35]) was 0.7 µM (≈ 1.89 µg/mL) and the HC50 at 18 h [36] was greater than 742 µM. For the same compound, the MIC (Acinetobacter baumannii [37]) was 0.7 µM (≈ 1.89 µg/mL).
